The text below walks through data of ChEMBL document CHEMBL2434897, “Synthesis of 15-methylene-eburnamonine from (+)-vincamine, evaluation of anticancer activity, and investigation of mechanism of action by quantitative NMR” (Bioorg Med Chem Lett, 2013).

A short description of data set [1]: Cytotoxicity against human KMS-12-BM cells after 96 hrs by MTS assay. It counts as functional, cell-based. The method in brief:
(§1)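 Cells kept in RPMI-1640 with 10% FBS and 1% penicillin/streptomycin at 37 °C under humidified 5% CO2. Seeded at 25,000 cells/well (KMS-12BM, RPMI-8226, U266) or 5000 cells/well (LNCaP), then exposed to graded drug concentrations or DMSO vehicle for 96 h. MTS read-out at OD 492 nm. LC50 from four-parameter logistic fit of log-transformed, vehicle-normalized OD; ≥3 independent experiments in triplicate.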
(Formazan colour is commonly taken as a measure of viable cells.)

Data set [2] concerns U-266. In words: Cytotoxicity against human U266 cells after 96 hrs by MTS assay. It is filed as functional, cell-based. Particulars: U-266, 96 h. The method in brief:
as §1

Data set [3] deals with LNCaP. Nature of the data set: Cytotoxicity against human LNCAP cells after 96 hrs by MTS assay. It is filed as functional, cell-based. The method in brief:
as §1

Data set [4] relates to RPMI-8226. In words: Cytotoxicity against human RPMI8226 cells after 96 hrs by MTS assay. It counts as functional, cell-based. Particulars: RPMI-8226, 96 h. The method in brief: as §1
Data set [5] relates to MDA-MB-231. Nature of the data set: Cytotoxicity against human MDA-MB-231 cells after 96 hrs by MTS assay. It counts as functional, cell-based. Particulars: MDA-MB-231, 96 h.
The nature of data set [6]: Cytotoxicity against human FnMSC cells after 96 hrs by MTS assay. It is filed as cell-based. Conditions: read-out: LC50.

In the case of `CC[C@]12CCCN3CCc4c(n(c5ccccc45)C(=O)C1)[C@@H]32` [VINBURNINE], the median lethal concentration (LC50) in data set [1] is greater than 100 µM; in data set [2], greater than 100 µM; in data set [3] it was greater than 100 µM; in data set [4] it was greater than 100 µM; in data set [5], 41.8 µM.

Consider `C=C1C(=O)n2c3c(c4ccccc42)CCN2CCC[C@]1(CC)[C@@H]32`, for which, in data set [6], the CC50 at 96 h was 16.7 µM. Besides, the LC50 amounted to 4 µM in data set [1]; 4.3 µM in data set [2]; 9.5 µM in data set [3]; 12.2 µM in data set [4]; 14.1 µM in data set [5].

As usually defined, the LC50 is the concentration that kills 50% of the test population. Low readings indicate a more lethal substance, high ones a less lethal substance.
